Data from ChEMBL document CHEMBL4665633, “Cereblon versus VHL: Hijacking E3 ligases against each other using PROTACs” (Bioorg Med Chem, 2019).
Calls of active or inactive are those of the source. No cut-off for these calls is given here.

What was measured:
Type in all cases: cell-based
[1] = biological target: T1, Protein cereblon/von Hippel-Lindau disease tumor suppressor (Homo sapiens, UniProt P40337+Q96SW2); assay: Protac activity at VHL/CRBN in human HeLa cells assessed as pVHL19 protein abundance at 1 uM after 4 hrs by Western blot analysis relative to DMSO
Method in brief: (§1)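 HeLa cells seeded overnight, then exposed to 1 µM compound (0.1% v/v DMSO final) over a time course. Cells were DPBS-washed and RIPA-lysed with protease inhibitors and benzonase; equal protein was loaded. Immunoblots for CRBN and VHL isoforms were quantified against β-tubulin and reported relative to the averaged 0.1% DMSO vehicle.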

[2] = biological target: T1, Protein cereblon/von Hippel-Lindau disease tumor suppressor; assay: Protac activity at VHL/CRBN in human HeLa cells assessed as pVHL30 protein abundance at 10000 nM after 4 hrs by Western blot analysis relative to DMSO
Method in brief: (§2)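 HeLa cells (5 × 10⁵, DMEM + 10% FBS, 37 °C, 5% CO₂, ≤30 passages) seeded overnight, then treated 4 h with compound at single or graded concentrations (0.1% v/v DMSO final). RIPA lysates equalised by Bradford; SDS-PAGE and anti-CRBN/anti-VHL immunoblots; bands normalised to β-tubulin and expressed as % of mean DMSO vehicle. DC₅₀ from fit of band intensity versus log[concentration].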

[3] = biological target: T1, Protein cereblon/von Hippel-Lindau disease tumor suppressor; assay: Protac activity at VHL/CRBN in human HeLa cells assessed as pVHL30 protein abundance at 5000 nM after 4 hrs by Western blot analysis relative to DMSO; method in brief: as §2
[4] = biological target: T1, Protein cereblon/von Hippel-Lindau disease tumor suppressor; assay: Protac activity at VHL/CRBN in human HeLa cells assessed as reduction in CRBN protein level at 1 uM after 4 hrs by Western blot analysis; method in brief: as §2
[5] = biological target: T1, Protein cereblon/von Hippel-Lindau disease tumor suppressor; assay: Protac activity at VHL/CRBN in HEK293 cells assessed as pVHL30 protein abundance at 1 uM after 24 hrs by Western blot analysis relative to DMSO
Method in brief: (§3)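 HEK293 cells (DMEM, 10% FBS, penicillin/streptomycin, L-glutamine; 37 °C, 5% CO2; ≤30 passages) seeded at 1 × 10⁶ per well overnight, then treated with compound at 0.1% v/v final DMSO. Cells were lysed in RIPA with protease inhibitors and benzonase, then clarified. Equal Bradford-quantified protein was immunoblotted for CRBN/VHL. Bands were normalised to β-tubulin and expressed as % of mean 0.1% DMSO vehicle.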

[6] = biological target: T1, Protein cereblon/von Hippel-Lindau disease tumor suppressor; assay: Protac activity at VHL/CRBN in human HeLa cells assessed as pVHL30 protein abundance at 100 nM after 4 hrs by Western blot analysis relative to DMSO; method in brief: as §2
[7] = biological target: T1, Protein cereblon/von Hippel-Lindau disease tumor suppressor; assay: Protac activity at VHL/CRBN in human HeLa cells assessed as CRBN protein abundance at 500 nM after 4 hrs by Western blot analysis relative to DMSO; method in brief: as §2
[8] = biological target: T1, Protein cereblon/von Hippel-Lindau disease tumor suppressor; assay: Protac activity at VHL/CRBN in HEK293 cells assessed as pVHL19 protein abundance at 10000 nM after 4 hrs by Western blot analysis relative to DMSO; method in brief: as §3
[9] = biological target: T1, Protein cereblon/von Hippel-Lindau disease tumor suppressor; assay: Protac activity at VHL/CRBN in human HeLa cells assessed as CRBN protein abundance at 1 uM after 12 hrs by Western blot analysis relative to DMSO; method in brief: as §1
[10] = biological target: T1, Protein cereblon/von Hippel-Lindau disease tumor suppressor; assay: Protac activity at VHL/CRBN in human HeLa cells assessed as CRBN protein abundance at 10 nM after 4 hrs by Western blot analysis relative to DMSO; method in brief: as §2
[11] = biological target: T1, Protein cereblon/von Hippel-Lindau disease tumor suppressor; assay: Protac activity at VHL/CRBN in HEK293 cells assessed as pVHL19 protein abundance at 5 nM after 4 hrs by Western blot analysis relative to DMSO; method in brief: as §3
[12] = biological target: T1, Protein cereblon/von Hippel-Lindau disease tumor suppressor; assay: Protac activity at VHL/CRBN in HEK293 cells assessed as CRBN protein abundance at 1 uM after 8 hrs by Western blot analysis relative to DMSO; method in brief: as §3
[13] = biological target: T1, Protein cereblon/von Hippel-Lindau disease tumor suppressor; assay: Protac activity at VHL/CRBN in human HeLa cells assessed as CRBN protein abundance at 1 uM after 8 hrs by Western blot analysis relative to DMSO; method in brief: as §1
[14] = biological target: T1, Protein cereblon/von Hippel-Lindau disease tumor suppressor; assay: Protac activity at VHL/CRBN in human HeLa cells assessed as pVHL30 protein abundance at 1 uM after 2 hrs by Western blot analysis relative to DMSO; method in brief: as §1
[15] = biological target: T1, Protein cereblon/von Hippel-Lindau disease tumor suppressor; assay: Protac activity at VHL/CRBN in human HeLa cells assessed as CRBN protein abundance at 10000 nM after 4 hrs by Western blot analysis relative to DMSO; method in brief: as §2
[16] = biological target: T1, Protein cereblon/von Hippel-Lindau disease tumor suppressor; assay: Protac activity at VHL/CRBN in human HeLa cells assessed as pVHL30 protein abundance at 1 uM after 1 hr by Western blot analysis relative to DMSO; method in brief: as §1
[17] = biological target: T1, Protein cereblon/von Hippel-Lindau disease tumor suppressor; assay: Protac activity at VHL/CRBN in HEK293 cells assessed as pVHL30 protein abundance at 1000 nM after 4 hrs by Western blot analysis relative to DMSO; method in brief: as §3
[18] = biological target: T1, Protein cereblon/von Hippel-Lindau disease tumor suppressor; assay: Protac activity at VHL/CRBN in human HeLa cells assessed as pVHL19 protein abundance at 5 nM after 4 hrs by Western blot analysis relative to DMSO; method in brief: as §2
[19] = biological target: T1, Protein cereblon/von Hippel-Lindau disease tumor suppressor; assay: Protac activity at VHL/CRBN in human HeLa cells assessed as pVHL19 protein abundance at 50 nM after 4 hrs by Western blot analysis relative to DMSO; method in brief: as §2
[20] = biological target: T1, Protein cereblon/von Hippel-Lindau disease tumor suppressor; assay: Protac activity at VHL/CRBN in human HeLa cells assessed as pVHL19 protein abundance at 10 nM after 4 hrs by Western blot analysis relative to DMSO; method in brief: as §2
[21] = biological target: T1, Protein cereblon/von Hippel-Lindau disease tumor suppressor; assay: Protac activity at VHL/CRBN in HEK293 cells assessed as pVHL30 protein abundance at 1 uM after 8 hrs by Western blot analysis relative to DMSO; method in brief: as §3
[22] = biological target: T1, Protein cereblon/von Hippel-Lindau disease tumor suppressor; assay: Protac activity at VHL/CRBN in human HeLa cells assessed as CRBN protein abundance at 5 nM after 4 hrs by Western blot analysis relative to DMSO; method in brief: as §2
[23] = biological target: T1, Protein cereblon/von Hippel-Lindau disease tumor suppressor; assay: Protac activity at VHL/CRBN in HEK293 cells assessed as pVHL19 protein abundance at 1 uM after 1 hr by Western blot analysis relative to DMSO; method in brief: as §3
[24] = biological target: T1, Protein cereblon/von Hippel-Lindau disease tumor suppressor; assay: Protac activity at VHL/CRBN in human HeLa cells assessed as pVHL30 protein abundance at 1 uM after 8 hrs by Western blot analysis relative to DMSO; method in brief: as §1
[25] = biological target: T1, Protein cereblon/von Hippel-Lindau disease tumor suppressor; assay: Protac activity at VHL/CRBN in HEK293 cells assessed as pVHL30 protein abundance at 100 nM after 4 hrs by Western blot analysis relative to DMSO; method in brief: as §3
[26] = biological target: T1, Protein cereblon/von Hippel-Lindau disease tumor suppressor; assay: Protac activity at VHL/CRBN in human HeLa cells assessed as CRBN protein abundance at 5000 nM after 4 hrs by Western blot analysis relative to DMSO; method in brief: as §2
[27] = biological target: T1, Protein cereblon/von Hippel-Lindau disease tumor suppressor; assay: Protac activity at VHL/CRBN in HEK293 cells assessed as pVHL30 protein abundance at 50 nM after 4 hrs by Western blot analysis relative to DMSO; method in brief: as §3
[28] = biological target: T1, Protein cereblon/von Hippel-Lindau disease tumor suppressor; assay: Protac activity at VHL/CRBN in human HeLa cells assessed as pVHL30 protein abundance at 1 uM after 12 hrs by Western blot analysis relative to DMSO; method in brief: as §1

T1 sequence (P40337 whole entry, looked up, canonical isoform): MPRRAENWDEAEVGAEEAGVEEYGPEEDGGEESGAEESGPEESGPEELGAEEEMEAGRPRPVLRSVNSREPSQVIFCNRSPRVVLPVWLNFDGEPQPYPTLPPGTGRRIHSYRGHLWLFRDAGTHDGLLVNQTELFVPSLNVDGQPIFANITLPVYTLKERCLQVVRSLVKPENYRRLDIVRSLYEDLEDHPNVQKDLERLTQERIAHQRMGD
T1 sequence (Q96SW2 whole entry, looked up, canonical isoform): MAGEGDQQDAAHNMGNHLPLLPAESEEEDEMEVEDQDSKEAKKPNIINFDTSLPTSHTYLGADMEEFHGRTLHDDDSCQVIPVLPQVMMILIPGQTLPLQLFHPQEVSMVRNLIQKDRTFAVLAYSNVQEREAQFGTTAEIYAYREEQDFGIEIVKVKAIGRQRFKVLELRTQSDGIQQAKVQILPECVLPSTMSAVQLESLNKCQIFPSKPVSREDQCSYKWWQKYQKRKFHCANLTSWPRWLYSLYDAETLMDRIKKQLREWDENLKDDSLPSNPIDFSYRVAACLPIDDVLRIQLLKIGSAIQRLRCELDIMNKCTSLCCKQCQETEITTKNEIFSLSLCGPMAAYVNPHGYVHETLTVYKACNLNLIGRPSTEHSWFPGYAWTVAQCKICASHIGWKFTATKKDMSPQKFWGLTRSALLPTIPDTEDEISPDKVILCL

How did the Activity [1] turn out when `Cc1ncsc1-c1ccc(CNC(=O)[C@@H]2C[C@@H](O)CN2C(=O)[C@@H](NC(=O)COCCCCCOCCOCCCCCOCC(=O)NCCNc2cccc3c2C(=O)N(C2CCC(=O)NC2=O)C3=O)C(C)(C)C)cc1` (stereo partly drawn) was run?
The Activity was 100%.

And the Activity [2]?
The Activity was 142%.

What about the Activity [3] of the same compound?
The Activity was 143%.

And the Activity [4]?
Its Activity is “Active”.

What about the Activity [5] of the same compound?
The Activity was 101%.

And the Activity [6]?
The Activity was 101%.

And the Activity [7]?
The Activity was 33%.

And the Activity [8]?
Its Activity is 106%.

And the Activity [9]?
Its Activity is 12%.

What about the Activity [10] of the same compound?
Its Activity is 81%.

And the Activity [11]?
Its Activity is 108%.

What about the Activity [12] of the same compound?
Its Activity is 2%.

And the Activity [13]?
Its Activity is 15%.

And the Activity [14]?
Its Activity is 89%.

What about the Activity [15] of the same compound?
Its Activity is 86%.

And the Activity [16]?
Its Activity is 100%.

And the Activity [17]?
Its Activity is 127%.

What about the Activity [18] of the same compound?
The Activity was 87%.

And the Activity [19]?
The Activity was 95%.

What about the Activity [20] of the same compound?
The Activity was 95%.

And the Activity [21]?
Its Activity is 101%.

What about the Activity [22] of the same compound?
Its Activity is 85%.

And the Activity [23]?
Its Activity is 98%.

What about the Activity [24] of the same compound?
The Activity was 116%.

What about the Activity [25] of the same compound?
The Activity was 124%.

What about the Activity [26] of the same compound?
The Activity was 49%.

What about the Activity [27] of the same compound?
The Activity was 133%.

What about the Activity [28] of the same compound?
The Activity was 93%.
